Assay results gathered from unrelated publications.
Lines come from different studies, so protocols differ.
SIGMAR1: Sigma non-opioid intracellular receptor 1 (SIGMAR1, Homo sapiens, UniProt Q99720)
HTR2A: 5-hydroxytryptamine receptor 2A (HTR2A, Homo sapiens, UniProt P28223)
Oprm1: Mu-type opioid receptor (Oprm1, Mus musculus, UniProt P42866)

CN1CC[C@@]23CCCC[C@@H]2[C@@H]1Cc1ccc(O)cc13 — Ki (SIGMAR1; ligand displacement; radioligand): 2670 nM
NCCc1c[nH]c2ccc(Cl)cc12 — Ki (HTR2A; ligand displacement; radioligand): 889 nM
O=C(N[C@@H]1C=C[C@@]2(O)[C@H]3Cc4ccc(O)c5c4[C@@]2(CCN3CC2CC2)[C@H]1O5)c1c[nH]c2cnccc12 — Ki (Oprm1; ligand displacement; radioligand): 0.56 nM
CN[C@@H](C)[C@@H](O)c1ccccc1 — Ki (SIGMAR1; ligand displacement; radioligand): > 10000 nM
O=C(N[C@H]1C=C[C@@]2(O)[C@H]3Cc4ccc(O)c5c4[C@@]2(CCN3CC2CC2)[C@H]1O5)c1n[nH]c2ccccc12 — Ki (Oprm1; ligand displacement; radioligand): 0.33 nM
NCCc1c[nH]c2cc(F)ccc12 — Ki (HTR2A; ligand displacement; radioligand): 606 nM
O=C(N[C@@H]1C=C[C@@]2(O)[C@H]3Cc4ccc(O)c5c4[C@@]2(CCN3CC2CC2)[C@H]1O5)c1c[nH]c2cccnc12 — Ki (Oprm1; ligand displacement; radioligand): 0.41 nM
N#Cc1ccccc1-c1cc(-c2ccccn2)cn(-c2ccccc2)c1=O — IC50 (Glutamate receptor ionotropic, kainate 2 (Grik2, Rattus norvegicus, UniProt P42260); ion current; patch clamp): 58000 nM
O=[N+]([O-])c1cn2c(n1)OC[C@@H](OCc1ccc(OC(F)(F)F)cc1)C2 — Kd (ddn (Mycobacterium tuberculosis, UniProt P9WP15); binding; fluorescence): 13900 nM
COC(=O)/C=C/C(=O)N[C@@H]1CC[C@@]2(O)[C@H]3Cc4ccc(O)c5c4[C@@]2(CCN3CC2CC2)[C@H]1O5 — IC50 (Kappa-type opioid receptor (OPRK1, Homo sapiens, UniProt P41145, E297K); ligand displacement; radioligand; cell membranes): 4.29 nM
